Reference: ChEMBL document CHEMBL1128391, “Investigation of the configurational and conformational influences on the hormonal activity of 1,2-bis(2,6-dichloro-4-hydroxyphenyl)ethylenediamines and of their platinum(II) complexes. 1. Synthesis, estradiol receptor affinity, and estrogenic activity of diastereomeric [N-alkyl- and …” (J Med Chem, 1995)

Columns and labels:
Format in all cases: functional
[1] = target: T1, Estrogen receptor (Mus musculus) (UniProt O08537+P19785); assay: Estrogenic effect in uterotrophic assay in mice at 100 nM/animal dose
T1 sequence (O08537 whole entry, looked up): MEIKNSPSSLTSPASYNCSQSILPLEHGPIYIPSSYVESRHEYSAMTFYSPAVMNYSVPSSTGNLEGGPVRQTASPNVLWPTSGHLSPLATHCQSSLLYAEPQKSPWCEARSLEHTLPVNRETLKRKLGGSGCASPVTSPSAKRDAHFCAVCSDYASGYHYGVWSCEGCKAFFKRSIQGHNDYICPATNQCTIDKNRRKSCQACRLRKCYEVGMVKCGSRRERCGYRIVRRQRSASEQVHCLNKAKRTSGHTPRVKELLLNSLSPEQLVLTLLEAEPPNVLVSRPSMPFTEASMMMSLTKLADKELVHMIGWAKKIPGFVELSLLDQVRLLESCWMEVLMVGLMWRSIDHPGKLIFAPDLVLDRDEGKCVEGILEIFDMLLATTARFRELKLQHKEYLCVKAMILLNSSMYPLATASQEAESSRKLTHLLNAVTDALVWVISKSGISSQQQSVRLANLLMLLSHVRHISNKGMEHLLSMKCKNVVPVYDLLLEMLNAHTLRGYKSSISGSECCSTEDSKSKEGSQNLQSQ
T1 sequence (P19785 whole entry, looked up): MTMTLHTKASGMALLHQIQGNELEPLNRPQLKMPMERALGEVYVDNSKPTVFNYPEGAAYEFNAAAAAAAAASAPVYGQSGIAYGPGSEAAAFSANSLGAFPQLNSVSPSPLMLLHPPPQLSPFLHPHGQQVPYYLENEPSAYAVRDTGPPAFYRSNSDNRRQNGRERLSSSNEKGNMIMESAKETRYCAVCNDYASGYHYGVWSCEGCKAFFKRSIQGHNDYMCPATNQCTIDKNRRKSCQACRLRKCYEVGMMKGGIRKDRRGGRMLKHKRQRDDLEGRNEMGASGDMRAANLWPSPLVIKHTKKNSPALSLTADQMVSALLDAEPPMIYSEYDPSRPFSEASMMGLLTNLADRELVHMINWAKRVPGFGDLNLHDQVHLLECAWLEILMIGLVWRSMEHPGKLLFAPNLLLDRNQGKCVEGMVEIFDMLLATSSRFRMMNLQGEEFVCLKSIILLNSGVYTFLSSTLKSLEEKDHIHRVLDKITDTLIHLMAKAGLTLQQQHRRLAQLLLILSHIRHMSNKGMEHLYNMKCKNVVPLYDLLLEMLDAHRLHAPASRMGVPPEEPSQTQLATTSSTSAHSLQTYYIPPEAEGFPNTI
Method in brief: (§1)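 Immature female NMRI mice (20 days old, 10–12 g, six per group) given test compound sc once daily for three consecutive days in poly(ethylene glycol) 400/H2O (1.8% NaCl) 1:1. Uteri excised 24 h after last injection, fixed in Bouin's solution, dried, weighed. Effect = uterus dry weight (mg)/body weight (g) × 100, expressed relative to vehicle and estrone standard (0.4 μg) as % estrogenic effect.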

[2] = target: T1, Estrogen receptor (Mus musculus); assay: Estrogenic effect in uterotrophic assay in mice at 1 nM/animal dose; method in brief: as §1
[3] = target: T1, Estrogen receptor (Mus musculus); assay: Estrogenic effect in uterotrophic assay in mice at 0.1 nM/animal dose; method in brief: as §1
[4] = target: T1, Estrogen receptor (Mus musculus); assay: Estrogenic effect in uterotrophic assay in mice at 10 nM/animal dose; method in brief: as §1
[5] = target: T1, Estrogen receptor (Mus musculus); assay: Estrogenic effect in uterotrophic assay in mice at 1000 nM/animal dose; method in brief: as §1

| Estrogenic effect [1] [%] | Estrogenic effect [2] [%] | Estrogenic effect [3] [%] | Estrogenic effect [4] [%] | Estrogenic effect [5] [%] | SMILES |
| --- | --- | --- | --- | --- | --- |
| 156 | 93 | 22 | 140 | – | CCNC(CCC(N)c1c(Cl)cc(O)cc1Cl)c1c(Cl)cc(O)cc1Cl (stereo unspecified) |
| 128 | 125 | 61 | 140 | – | CCNC(CCC(NCC)c1c(Cl)cc(O)cc1Cl)c1c(Cl)cc(O)cc1Cl (stereo in doubt) |
| 142 | 0 | 0 | 78 | – | CCNC(CCC(NCC)c1c(Cl)cc(O)cc1Cl)c1c(Cl)cc(O)cc1Cl (racemic) |
| 127 | 47 | 0 | 139 | 47 | CNC(CCC(NC)c1c(Cl)cc(O)cc1Cl)c1c(Cl)cc(O)cc1Cl (stereo in doubt) |

The next lines start with the molecule.

| SMILES | Estrogenic effect [1] [%] | Estrogenic effect [2] [%] | Estrogenic effect [3] [%] | Estrogenic effect [4] [%] | Estrogenic effect [5] [%] |
| --- | --- | --- | --- | --- | --- |
| CNC(CCC(NC)c1c(Cl)cc(O)cc1Cl)c1c(Cl)cc(O)cc1Cl (racemic) | 12 | 0 | 0 | 3 | 72 |
| NC(CCC(N)c1c(Cl)cc(O)cc1Cl)c1c(Cl)cc(O)cc1Cl (stereo in doubt) | 100 | 38 | 0 | 135 | – |
| NC(CCC(N)c1c(Cl)cc(O)cc1Cl)c1c(Cl)cc(O)cc1Cl (racemic) | 10 | 0 | 0 | 13 | 21 |
